Values after ≈ are worked out from the molar mass of the structure shown.
Key:
[1] = target: Cytochrome P450 2C19 (Homo sapiens, UniProt P33261); test: Inhibition of CYP2C19 (unknown origin); assay type: ADME
[2] = target: T1, Cytochrome P450 1A2 (Homo sapiens, UniProt P05177); test: Inhibition of CYP1A2 (unknown origin); assay type: ADME
T1 sequence (P05177 whole entry): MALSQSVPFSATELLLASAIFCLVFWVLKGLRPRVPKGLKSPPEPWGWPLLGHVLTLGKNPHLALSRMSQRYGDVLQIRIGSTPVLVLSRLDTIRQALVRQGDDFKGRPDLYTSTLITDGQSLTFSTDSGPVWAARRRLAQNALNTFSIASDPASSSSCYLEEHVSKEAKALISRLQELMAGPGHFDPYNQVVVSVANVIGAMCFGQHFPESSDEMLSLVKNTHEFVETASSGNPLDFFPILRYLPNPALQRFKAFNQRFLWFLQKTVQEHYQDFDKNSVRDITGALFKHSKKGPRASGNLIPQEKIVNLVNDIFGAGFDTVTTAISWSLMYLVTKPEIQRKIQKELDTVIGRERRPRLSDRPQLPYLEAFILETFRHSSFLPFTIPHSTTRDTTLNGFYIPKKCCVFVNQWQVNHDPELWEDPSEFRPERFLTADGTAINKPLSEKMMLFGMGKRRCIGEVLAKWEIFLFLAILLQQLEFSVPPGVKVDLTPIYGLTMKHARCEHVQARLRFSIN

[3] = test system: dengue virus type 2; test: Antiviral activity against Dengue virus 2 Rega infected in African green monkey Vero cells assessed as reduction in viral yield after 4 days by qRT-PCR analysis; assay type: functional, organism-based
Outline: (§1)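 Virus yield reduction in Vero cells (seeded 5×10^4/well). Next day infected with DENV (MOI 0.01) in assay medium (MEM, 2% FBS, 0.075% bicarbonate, 2 mM L-glutamine). After 1 h, input virus was removed and cells rinsed 3 times. Medium with 3- or 5-fold compound serial dilutions was then added. Incubation was 4 days (DENV-2, DENV-4) or 7 days (DENV-1, DENV-3). Supernatant viral RNA was measured by RT-qPCR, and EC50 obtained by logarithmic interpolation.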

[4] = target: Cytochrome P450 2C9 (Homo sapiens, UniProt P11712); test: Inhibition of CYP2C9 (unknown origin); assay type: ADME
Cytochrome P450 2C9, sequence (P11712 whole entry): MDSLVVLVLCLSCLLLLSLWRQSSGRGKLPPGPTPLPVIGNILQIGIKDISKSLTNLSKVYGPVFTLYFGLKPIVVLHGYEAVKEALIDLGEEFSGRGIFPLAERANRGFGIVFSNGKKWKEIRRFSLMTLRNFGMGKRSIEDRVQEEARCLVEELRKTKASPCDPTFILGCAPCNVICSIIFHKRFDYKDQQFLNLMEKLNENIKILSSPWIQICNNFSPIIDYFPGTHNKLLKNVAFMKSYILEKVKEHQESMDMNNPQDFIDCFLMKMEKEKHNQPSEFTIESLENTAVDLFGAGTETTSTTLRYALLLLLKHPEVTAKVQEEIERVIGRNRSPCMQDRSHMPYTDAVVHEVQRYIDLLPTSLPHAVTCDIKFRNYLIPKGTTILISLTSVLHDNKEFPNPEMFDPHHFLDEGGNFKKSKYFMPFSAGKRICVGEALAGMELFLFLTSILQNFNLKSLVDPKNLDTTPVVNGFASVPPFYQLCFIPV

[5] = test system: P-gp (MDR1); test: (§2) Apparent permeability across apical to basolateral side in MDR1 transfected pig LLC-PK1 cells in absence of P-gp inhibitor GF120918; assay type: ADME, cell-based, Sus scrofa; settings: LLC-PK1
Outline: (§3)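 Permeability measured in MDR1-transfected LLC-PK1 cells without the P-gp inhibitor GF120918.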

[6] = Solubility of the compound in DMSO solution at pH 7.4; assay type: physicochemical
Outline: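 Solubility measured at pH 7.4, starting from a DMSO solution.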

[7] = Protein binding in human plasma; assay type: ADME, cell-free; settings: for fraction unbound: read-out: PPB (converted)
[8] = target: Cytochrome P450 2D6 (Homo sapiens, UniProt P10635); test: Inhibition of CYP2D6 (unknown origin); assay type: ADME
Cytochrome P450 2D6, sequence (P10635 whole entry): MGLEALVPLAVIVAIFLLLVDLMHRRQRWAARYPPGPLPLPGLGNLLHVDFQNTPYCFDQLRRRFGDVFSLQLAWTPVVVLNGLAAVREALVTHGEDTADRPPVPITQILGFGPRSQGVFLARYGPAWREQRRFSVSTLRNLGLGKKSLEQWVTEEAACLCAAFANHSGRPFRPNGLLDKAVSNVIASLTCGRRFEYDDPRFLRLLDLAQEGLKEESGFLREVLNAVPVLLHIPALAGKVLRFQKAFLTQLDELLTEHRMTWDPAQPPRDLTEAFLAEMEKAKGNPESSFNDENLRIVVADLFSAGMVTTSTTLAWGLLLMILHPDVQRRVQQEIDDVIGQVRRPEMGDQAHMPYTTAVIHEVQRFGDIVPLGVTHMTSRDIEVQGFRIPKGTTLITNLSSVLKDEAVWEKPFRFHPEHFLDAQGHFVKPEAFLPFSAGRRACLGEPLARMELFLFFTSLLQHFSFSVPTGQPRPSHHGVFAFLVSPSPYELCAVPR

[9] = Drug metabolism in rat liver microsomes after 15 mins; assay type: ADME, microsome; settings: for metabolised at 0.25 h: liver microsomes, read-out: Drug metabolism; for Drug metabolism: microsomes, 0.25 h
Outline: (§4)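 Percentage of compound metabolized after 15 min incubation with human or rat liver microsomes.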

[10] = (§5) Cytotoxicity against African green monkey Vero cells assessed as cell growth inhibition after 4 days by MTS/PMS method; assay type: cell-based; settings: chlorocebus sabaeus, Vero cells
Outline: (§6)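 Cytotoxicity run as in the yield assay, but without virus. Vero cells (5×10^4/well) were exposed to 3- or 5-fold serial dilutions in MEM with 2% FBS. Viability was read by the MTS/PMS colorimetric method. CC50 was derived by logarithmic interpolation.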

[11] = target: Cytochrome P450 3A4 (Homo sapiens, UniProt P08684); test: Inhibition of CYP3A4 (unknown origin); assay type: ADME
Cytochrome P450 3A4, sequence (P08684 whole entry): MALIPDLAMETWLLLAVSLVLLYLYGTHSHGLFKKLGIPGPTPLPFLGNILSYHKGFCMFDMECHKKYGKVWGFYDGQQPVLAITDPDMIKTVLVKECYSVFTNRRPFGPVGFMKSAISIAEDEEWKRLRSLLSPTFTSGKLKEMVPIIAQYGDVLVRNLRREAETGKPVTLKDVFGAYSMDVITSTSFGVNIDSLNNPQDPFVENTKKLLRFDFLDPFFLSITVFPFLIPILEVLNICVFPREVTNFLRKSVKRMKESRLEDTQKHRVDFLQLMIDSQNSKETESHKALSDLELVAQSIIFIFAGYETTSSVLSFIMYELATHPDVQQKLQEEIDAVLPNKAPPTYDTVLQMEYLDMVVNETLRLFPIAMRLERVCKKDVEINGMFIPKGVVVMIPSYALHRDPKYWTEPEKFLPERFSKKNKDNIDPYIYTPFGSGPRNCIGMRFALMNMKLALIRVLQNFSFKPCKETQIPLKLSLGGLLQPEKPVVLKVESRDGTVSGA

[12] = Drug metabolism in human liver microsomes after 15 mins; assay type: ADME, microsome; settings: for metabolised at 0.25 h: liver microsomes, read-out: Drug metabolism; for Drug metabolism: microsomes, 0.25 h; outline: as §4
[13] = Protein binding in rat plasma; assay type: ADME, cell-free; settings: for fraction unbound: read-out: PPB (converted)
[14] = test system: dengue virus type 4; test: Antiviral activity against Dengue virus 4 DAKHD34460 infected in African green monkey Vero cells assessed as reduction in viral yield after 4 days by qRT-PCR analysis; assay type: functional, organism-based; settings: 96 h; outline: as §1
[15] = test system: dengue virus type 3; test: Antiviral activity against Dengue virus 3 H87 infected in African green monkey Vero cells assessed as reduction in viral yield after 7 days by qRT-PCR analysis; assay type: functional, organism-based; settings: 168 h; outline: as §1
[16] = test system: dengue virus type 1; test: Antiviral activity against Dengue virus 1 Djibouti D1/H/IMTSSA/98/606 infected in African green monkey Vero cells assessed as reduction in viral yield after 7 days by qRT-PCR analysis; assay type: functional, organism-based; settings: Djibouti D1/H/IMTSSA/98/606, Vero, 168 h; outline: as §1
[17] = test system: Salmonella typhimurium; test: Mutagenicity in Salmonella typhimurium in absence of human liver S9 fraction by Ames test; assay type: toxicity, organism-based; settings: salmonella enterica subsp. enterica serovar typhimurium
[18] = target: Voltage-gated inwardly rectifying potassium channel KCNH2 (Homo sapiens, UniProt Q12809); test: Inhibition of human ERG
Voltage-gated inwardly rectifying potassium channel KCNH2, sequence (Q12809 whole entry): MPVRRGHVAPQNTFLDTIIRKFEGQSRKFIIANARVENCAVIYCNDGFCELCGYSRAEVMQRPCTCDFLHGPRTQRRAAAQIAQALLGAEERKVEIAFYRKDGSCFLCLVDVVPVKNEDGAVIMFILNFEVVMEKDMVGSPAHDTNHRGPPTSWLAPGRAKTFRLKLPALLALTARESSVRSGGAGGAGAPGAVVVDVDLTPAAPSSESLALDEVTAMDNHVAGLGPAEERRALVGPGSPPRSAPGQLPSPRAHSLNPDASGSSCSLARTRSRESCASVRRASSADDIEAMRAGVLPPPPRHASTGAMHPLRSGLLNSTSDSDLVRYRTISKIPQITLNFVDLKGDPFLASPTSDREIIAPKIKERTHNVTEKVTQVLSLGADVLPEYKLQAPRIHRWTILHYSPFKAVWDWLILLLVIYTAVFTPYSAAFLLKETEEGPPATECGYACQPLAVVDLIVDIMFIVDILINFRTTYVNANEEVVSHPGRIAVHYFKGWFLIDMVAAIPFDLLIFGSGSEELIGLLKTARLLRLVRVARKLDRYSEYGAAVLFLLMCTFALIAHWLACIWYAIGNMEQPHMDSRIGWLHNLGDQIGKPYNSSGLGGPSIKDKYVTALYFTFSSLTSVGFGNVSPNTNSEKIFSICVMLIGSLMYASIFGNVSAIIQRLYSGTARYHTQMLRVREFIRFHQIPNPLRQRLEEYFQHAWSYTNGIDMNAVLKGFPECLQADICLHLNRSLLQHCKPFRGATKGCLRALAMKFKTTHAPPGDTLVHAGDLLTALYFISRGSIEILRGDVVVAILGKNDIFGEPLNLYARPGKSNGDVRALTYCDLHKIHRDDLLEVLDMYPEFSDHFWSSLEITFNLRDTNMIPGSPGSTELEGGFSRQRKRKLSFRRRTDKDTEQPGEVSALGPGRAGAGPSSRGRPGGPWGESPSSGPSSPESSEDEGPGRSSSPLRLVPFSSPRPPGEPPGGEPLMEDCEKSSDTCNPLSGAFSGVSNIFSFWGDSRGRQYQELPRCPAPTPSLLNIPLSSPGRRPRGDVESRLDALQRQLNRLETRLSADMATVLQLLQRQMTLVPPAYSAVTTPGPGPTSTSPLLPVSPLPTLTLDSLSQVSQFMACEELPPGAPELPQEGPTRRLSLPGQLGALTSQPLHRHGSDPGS

[19] = test system: Salmonella typhimurium; test: Mutagenicity in Salmonella typhimurium in presence of human liver S9 fraction by Ames test; assay type: toxicity, organism-based; settings: salmonella enterica subsp. enterica serovar typhimurium
[20] = test system: dengue virus type 2; test: Antiviral activity against Dengue virus 2 Rega infected in African green monkey Vero cells assessed as log10 reduction of viral RNA replication at nontoxic dose after 4 days by qRT-PCR analysis relative to control; assay type: functional
[21] = Selectivity index, ratio of CC50 for African green monkey Vero cells to EC50 for Dengue virus 2 Rega; assay type: toxicity; settings: read-out: Ratio CC50/EC50
[22] = Half life in human liver microsomes; assay type: ADME, microsome
[23] = as §2; assay type: ADME, cell-based, Sus scrofa; settings: llc-pk1; outline: as §3
[24] = test system: Vero; test: as §5; assay type: cell-based; settings: chlorocebus sabaeus, vero, 96 h; outline: as §6
[25] = Oral bioavailability in rat at 10 mg/kg; assay type: ADME, organism-based; settings: in vivo
Outline: (§7)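 Rat PK. Intravenous dose was 2.5 mg/kg in PEG400/water 7/3. Oral dose was 10 mg/kg in PEG400.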

[26] = Volume of distribution at steady state in rat at 2.5 mg/kg, iv; assay type: ADME, organism-based; settings: in vivo, read-out: Vdss; outline: as §7
[27] = Cmax in rat at 10 mg/kg, po; assay type: ADME, organism-based; design: dose 10 mg/kg, route oral; settings: in vivo; outline: as §7
[28] = Half life in rat at 2.5 mg/kg, iv; assay type: ADME, organism-based; settings: in vivo; outline: as §7
[29] = Clearance in rat at 2.5 mg/kg, iv; assay type: ADME, organism-based; settings: in vivo; outline: as §7
[30] = AUClast in rat at 10 mg/kg, po; assay type: ADME, organism-based; design: dose 10 mg/kg, route oral, time 0 - last; settings: in vivo; outline: as §7

Cytochrome P450 2C19, sequence (P33261 whole entry): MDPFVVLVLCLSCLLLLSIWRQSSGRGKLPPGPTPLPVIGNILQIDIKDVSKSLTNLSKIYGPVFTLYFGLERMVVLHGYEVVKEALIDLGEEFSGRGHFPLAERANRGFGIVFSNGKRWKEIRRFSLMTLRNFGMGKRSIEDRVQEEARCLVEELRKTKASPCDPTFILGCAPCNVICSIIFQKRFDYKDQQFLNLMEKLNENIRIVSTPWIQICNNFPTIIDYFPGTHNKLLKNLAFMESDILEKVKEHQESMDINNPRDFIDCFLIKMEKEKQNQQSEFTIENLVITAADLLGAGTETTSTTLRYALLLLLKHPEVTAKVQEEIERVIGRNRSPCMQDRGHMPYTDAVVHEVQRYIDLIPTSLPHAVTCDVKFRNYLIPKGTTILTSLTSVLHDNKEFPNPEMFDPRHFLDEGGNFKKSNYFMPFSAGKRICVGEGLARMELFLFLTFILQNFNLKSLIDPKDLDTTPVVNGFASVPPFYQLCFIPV

Row | Structure (SMILES) | IC50 [1] | IC50 [2] | EC50 ([3]; Dengue virus, Rega, Vero, 96 h) | IC50 [4] | Papp A→B [5] | solubility ([6]; read-out: solubility) | fraction unbound [7] | IC50 [8] | metabolised at 0.25 h [9] | IC50 [11] | metabolised at 0.25 h [12] | fraction unbound [13] | EC50 [14] | EC50 [15] | EC50 ([3]; vero) | CC50 at 96 h [10] | EC50 [16] | Activity [17] | IC50 [18] | Activity [19] | also measured
1 | COc1cccc(NC(C(=O)c2c[nH]c3ccccc23)c2nc3ccccc3o2)c1 (centres undefined) | 3.2 µM | 4.2 µM | 0.011 µM | 6.1 µM | 5.6 ×10⁻⁶ cm/s | 1 µM (≈ 0.397 µg/mL) | < 0.002 | > 10 µM | 99% | > 10 µM | 19% | < 0.004 | – | – | – | 13 µM | – | – | – | – | –
2 | COc1cc(NC(C(=O)c2c[nH]c3ccccc23)c2cccnc2)cc(OC)c1 (centres undefined) | – | – | 0.015 µM | – | – | – | – | – | – | – | – | – | 2.5 µM | 0.31 µM | – | 69 µM | 0.173 µM | – | – | – | –
3 | COc1cncc(NC(C(=O)c2c[nH]c3ccccc23)c2ccccc2)c1 (centres undefined) | 2.5 µM | 2.8 µM | 0.036 µM | 3.3 µM | 4.7 ×10⁻⁶ cm/s | 42 µM (≈ 15 µg/mL) | 0.005 | 8.4 µM | 86% | 0.05 µM | 23% | 0.008 | – | – | – | 20 µM | – | Non-Toxic | 3.5 µM | Non-Toxic | –
4 | COc1ccc(NC(C(=O)c2c[nH]c3ccccc23)c2ccccc2)cc1OC (centres undefined) | – | – | 0.078 µM | – | – | – | – | – | – | – | – | – | 4.5 µM | 29.4 µM | – | 29 µM | 1.6 µM | Non-Toxic | – | Non-Toxic | FC [20]: 3.8; selectivity ratio [21]: 380
5 | COc1cc(NC(C(=O)c2c[nH]c3ccc(F)cc23)c2ccccc2)cc(OC)c1 (centres undefined) | – | – | 0.007 µM | – | – | – | – | – | – | – | – | – | 4.8 µM | 0.68 µM | – | 13 µM | 0.247 µM | Non-Toxic | – | Non-Toxic | –
6 | COc1cc(NC(C(=O)c2c[nH]c3ccc(CCCO)cc23)c2ccccc2)cc(OC)c1 (centres undefined) | – | – | 0.096 µM | – | – | 23 µM (≈ 10.2 µg/mL) | – | – | – | – | – | – | – | – | – | 56 µM | – | – | – | – | half-life [22]: 0.633 h

Continued, in another order:

Row | IC50 [1] | IC50 [2] | EC50 ([3]; Dengue virus, Rega, Vero, 96 h) | IC50 [4] | Papp A→B [5] | solubility ([6]; read-out: solubility) | fraction unbound [7] | IC50 [8] | metabolised at 0.25 h [9] | IC50 [11] | metabolised at 0.25 h [12] | fraction unbound [13] | EC50 [14] | EC50 [15] | EC50 ([3]; vero) | Structure (SMILES) | CC50 at 96 h [10] | EC50 [16] | Activity [17] | IC50 [18] | Activity [19] | also measured
7 | 4 µM | 2.4 µM | – | 4.8 µM | – | – | – | > 10 µM | – | > 10 µM | – | – | – | – | 0.007 µM | COc1cc(NC(C(=O)c2c[nH]c3ccccc23)c2ccccc2)cc(OC)c1 (racemic) | – | – | Non-Toxic | > 50 µM | Non-Toxic | Papp [23]: 7.5 ×10⁻⁶ cm/s; PPB [7]: 99.8%; Drug metabolism [9]: 63%; CC50 [24]: 16 µM; Drug metabolism [12]: 11%; PPB [13]: 99.9%
8 | 4.4 µM | > 10 µM | – | 3.1 µM | 1.8 ×10⁻⁶ cm/s | 48 µM (≈ 20 µg/mL) | 0.01 | > 10 µM | 21% | > 10 µM | – | 0.008 | – | – | 0.012 µM | COc1cc(NC(C(=O)c2c[nH]c3ccccc23)c2ccccc2)cc(OCCO)c1 (single isomer, unassigned; (+)) | – | – | – | > 50 µM | – | bioavailability [25]: 64%; Vd [26]: 5.8 L/kg; Cmax [27]: 706 nM; CC50 [24]: 105 µM; half-life [28]: 2.4 h; Drug metabolism [12]: 2%; clearance [29]: 35 mL/min/kg; AUC(0-t) [30]: 7.32 µM·h
9 | 2.3 µM | 1.4 µM | – | 3.2 µM | 7.6 ×10⁻⁶ cm/s | 6 µM (≈ 2.32 µg/mL) | – | > 10 µM | – | > 10 µM | 14% | 0.002 | 1.9 µM | 0.092 µM | 0.001 µM | COc1cc(NC(C(=O)c2c[nH]c3ccccc23)c2ccccc2)cc(OC)c1 (single isomer, unassigned; (+)) | 13 µM | 0.047 µM | – | – | – | bioavailability [25]: 7%; Vd [26]: 26 L/kg; Cmax [27]: 88 nM; PPB [7]: 99.7%; Drug metabolism [9]: 37%; half-life [28]: 4.7 h; clearance [29]: 67 mL/min/kg; AUC(0-t) [30]: 0.422 µM·h
10 | 3 µM | 6.4 µM | – | 3 µM | – | – | – | > 10 µM | – | > 10 µM | – | – | – | – | 0.348 µM | COc1cc(NC(C(=O)c2c[nH]c3ccccc23)c2ccccc2)cc(OC)c1 (stereo in doubt; 12b) | – | – | – | – | – | Papp [23]: 7.4 ×10⁻⁶ cm/s; solubility [6]: 9 µM (≈ 3.48 µg/mL); PPB [7]: 99.9%; Drug metabolism [9]: 91%; CC50 [24]: 11 µM; Drug metabolism [12]: 16%; PPB [13]: > 99.9%

From ChEMBL document CHEMBL4196174, “Discovery of Indole Derivatives as Novel and Potent Dengue Virus Inhibitors” (J Med Chem, 2018)
